Data reported in PubChem BioAssay.
Calls of active or inactive are those of the source.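 The calls were made as follows, unless noted: active = current rise at least 3 SD above the untreated control mean in each of two repeat wells; inactive = the rest.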

Tests used:
[1] = nonspecific flux increase, KCNQ1-free cells – parental CHO cells, counter-screen for KCNQ1 potentiator project (AID 493006;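 active = duplicate-averaged activation above buffer control mean plus 5 SD of those controls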;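 as to activation: fluorescence ratio of max minus min over baseline after K+ and Tl+ depolarization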); conditions: parental CHO-K1 cells, FluxOR thallium flux, at 10 µM; active compounds read high
Procedure, shortened: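 Benchmarks – buffer and R-L3 controls · Assay system – untransfected host CHO-K1 cells with FluxOR thallium dye · Measure – fluorescence change ratio scaled 0% buffer, 100% R-L3 · Technique – kinetic thallium-flux fluorescence · Timing – overnight 37 °C plating, 90 min RT dye, 20 min compound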

[2] = target: Potassium voltage-gated channel subfamily KQT member 1 (Homo sapiens) (UniProt P51787); assay: enhancement of KCNQ1 channel thallium flux – FluxOR thallium flux, CHO cells, duplicates, confirmation (AID 493007;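 active = potentiation averaged over duplicate wells exceeding buffer-only control mean by more than 3 SD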;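 as to outcome: cells depolarized by a potassium plus thallium sulfate stimulus after compound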); conditions: KCNQ1 cell line, FluxOR thallium flux fluorescence, at 10 µM; active compounds read high, % of reference activator effect, buffer zero
Procedure, shortened: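 Material: CHO cells stably expressing the KCNQ1 potassium channel / Times: dye 90 min then compound 20 min, both at room temperature / Detection: kinetic thallium influx fluorescence with FluxOR dye, 10 s baseline, 110 s post-stimulus / Benchmarks: buffer-only wells as 0% and R-L3 activator as 100% / Replicates: each compound tested in duplicate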

[3] = target: Potassium voltage-gated channel subfamily KQT member 2 (Rattus norvegicus) (UniProt O88943); assay: KCNQ2 thallium flux enhancement – KCNQ2-CHO-K1 cells, selectivity assay for KCNQ1 potentiator project (AID 493009;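 active = mean duplicate potentiation above the buffer control mean plus 5 SD of buffer wells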;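 also: assay conditions were tuned for KCNQ1 rather than KCNQ2 modulators; signal is max minus min fluorescence divided by baseline after thallium stimulus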); conditions: FluxOR thallium flux fluorescence, at 10 µM; active compounds read high, scaled: buffer 0, activator control 100
[4] = target: Potassium voltage-gated channel subfamily KQT member 1 (Homo sapiens) (UniProt P51787); assay: KCNQ1 activators by electrophysiology – IonWorks patch clamp, KCNQ1-CHO cells, orthogonal assay for KCNQ1 potentiator project, confirmation (AID 493184); conditions: automated patch clamp current, at 10 µM; active compounds read high;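 as to current potentiation: percent change of the same well's current before compound addition so 0% = no change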
Procedure, shortened: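 Probe or stimulus: depolarizing pulse to +40 mV from -90 mV; Material: CHO cells carrying KCNQ1; Compound: one dose, 10 µM final; Signal: automated voltage clamp, amphotericin B perforated patch; Read-out basis: percent current increase versus pre-compound level; Buffer or medium: pH 7.4 external bath; Replication: duplicates.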

Potassium voltage-gated channel subfamily KQT member 2 (Rattus norvegicus), sequence (O88943 whole entry, looked up): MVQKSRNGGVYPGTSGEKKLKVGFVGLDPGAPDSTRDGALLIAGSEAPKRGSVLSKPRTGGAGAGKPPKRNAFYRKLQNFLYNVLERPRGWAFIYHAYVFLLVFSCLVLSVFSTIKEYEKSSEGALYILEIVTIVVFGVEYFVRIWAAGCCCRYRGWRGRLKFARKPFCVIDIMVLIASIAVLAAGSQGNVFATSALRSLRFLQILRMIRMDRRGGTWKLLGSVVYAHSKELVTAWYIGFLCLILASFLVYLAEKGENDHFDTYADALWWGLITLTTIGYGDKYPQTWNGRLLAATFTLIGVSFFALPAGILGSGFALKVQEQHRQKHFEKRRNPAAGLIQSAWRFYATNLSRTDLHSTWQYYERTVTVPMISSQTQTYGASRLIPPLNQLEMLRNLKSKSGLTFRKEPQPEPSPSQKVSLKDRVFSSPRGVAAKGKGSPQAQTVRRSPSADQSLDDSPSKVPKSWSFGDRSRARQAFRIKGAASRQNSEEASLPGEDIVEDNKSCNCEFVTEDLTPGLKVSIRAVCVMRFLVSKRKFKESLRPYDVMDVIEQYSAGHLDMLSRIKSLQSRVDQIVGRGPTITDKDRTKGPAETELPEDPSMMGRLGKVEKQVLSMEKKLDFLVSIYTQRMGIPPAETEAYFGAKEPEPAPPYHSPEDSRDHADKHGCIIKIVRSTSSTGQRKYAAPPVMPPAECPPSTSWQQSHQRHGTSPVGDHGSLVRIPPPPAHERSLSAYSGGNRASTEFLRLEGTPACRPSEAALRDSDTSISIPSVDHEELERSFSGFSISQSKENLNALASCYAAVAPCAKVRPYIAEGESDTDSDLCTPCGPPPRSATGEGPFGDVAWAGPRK
Potassium voltage-gated channel subfamily KQT member 1 (Homo sapiens), sequence (P51787 whole entry, looked up): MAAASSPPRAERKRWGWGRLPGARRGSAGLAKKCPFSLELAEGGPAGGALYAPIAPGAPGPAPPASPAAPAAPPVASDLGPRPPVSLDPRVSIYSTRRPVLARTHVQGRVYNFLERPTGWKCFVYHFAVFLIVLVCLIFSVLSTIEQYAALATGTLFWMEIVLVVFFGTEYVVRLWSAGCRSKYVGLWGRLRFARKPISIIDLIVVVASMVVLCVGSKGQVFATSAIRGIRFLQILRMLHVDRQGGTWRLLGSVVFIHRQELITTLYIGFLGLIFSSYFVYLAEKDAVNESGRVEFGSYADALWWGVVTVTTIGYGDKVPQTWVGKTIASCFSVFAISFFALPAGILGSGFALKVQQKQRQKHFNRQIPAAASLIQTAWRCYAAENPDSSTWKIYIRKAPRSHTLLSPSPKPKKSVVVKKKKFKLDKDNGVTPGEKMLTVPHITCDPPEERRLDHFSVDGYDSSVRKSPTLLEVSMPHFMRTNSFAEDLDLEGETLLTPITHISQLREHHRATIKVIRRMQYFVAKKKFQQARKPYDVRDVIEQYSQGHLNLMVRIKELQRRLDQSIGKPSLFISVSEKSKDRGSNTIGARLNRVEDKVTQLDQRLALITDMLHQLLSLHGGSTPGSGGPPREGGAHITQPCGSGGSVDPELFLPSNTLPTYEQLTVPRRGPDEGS

Structure (SMILES)	activation [1]	potentiation [2]	potentiation [3]	outcome [4]	outcome [1]	outcome [2]	outcome [3]	current potentiation [4]
O=C(Nc1nc2c(F)cc(F)cc2s1)C1COc2ccccc2O1 (configuration not stated)	142% (active)	68.5% (active)	194% (active)	inactive	–	–	–	–
O=C(NC(=S)Nc1ccc2c(c1)OCCO2)c1ccco1	206% (active)	108% (active)	260% (active)	inactive	–	–	–	–
CCCc1cc2c(=O)c(-c3ccccn3)c(C)oc2cc1O	–	–	–	inactive	inactive	inactive	inactive	–
Cc1sc2nc(CN3CCOCC3)[nH]c(=S)c2c1C	312% (active)	69.5% (active)	292% (active)	inactive	–	–	–	–
COc1cc(CN2CCN(c3cccc(Cl)c3)CC2)cc(OC)c1OC	–	–	–	inactive	inactive	inactive	inactive	–
COc1cccc(NC(=S)NCCN2CCOCC2)c1	156% (active)	26% (active)	162% (active)	inactive	–	–	–	–
Cc1ccc(C(C(=O)NC2CCCCC2)N(Cc2cccnc2)C(=O)C2COc3ccccc3O2)o1 (configuration not stated)	–	–	–	inactive	inactive	inactive	inactive	–
O=C(CC(=O)c1ccccc1O)c1cccc(F)c1	164% (active)	50.5% (active)	188% (active)	inactive	–	–	–	–
COc1ccc(S(=O)(=O)Nc2cccc3ccc(O)cc23)cc1	–	–	–	inactive	inactive	inactive	inactive	–
CCN=C1SC(CC(=O)Nc2ccccc2OCC)C(=O)N1CC (configuration not stated)	–	–	–	inactive	inactive	inactive	inactive	–
COC(=O)c1sccc1NC(=O)CSc1ccccc1NS(=O)(=O)c1ccc(Cl)cc1	–	17.5% (active)	–	inactive	inactive	–	inactive	–
Cc1ccc(C(=O)Sc2cccccc2=O)cc1	230% (active)	37.5% (active)	228% (active)	inactive	–	–	–	–
Nc1nc(C23CC4CC(CC(C4)C2)C3)cs1	–	–	168% (active)	inactive	inactive	inactive	–	–
COc1cccc(OC)c1C(=O)Nc1ccc(C(=O)NCc2ccccc2)cc1	–	–	–	inactive	inactive	inactive	inactive	–
COc1ccc(/C=C2\SC(=O)NC2=S)cc1OC	154% (active)	34% (active)	191% (active)	inactive	–	–	–	–
CCn1c(CC(=O)Nc2ccccc2)nnc1SCC(=O)Nc1nncs1	–	–	–	inactive	inactive	inactive	inactive	–
O=C(CCn1c(=O)sc2ccccc21)NCc1ccco1	–	–	–	inactive	inactive	inactive	inactive	–

Structure (SMILES)	activation [1]	potentiation [2]	potentiation [3]	outcome [4]	outcome [1]	outcome [2]	outcome [3]	current potentiation [4]
C/C(=N\NC(=O)c1cc2ccccc2cc1O)c1ccccn1	157% (active)	38.5% (active)	169% (active)	–	–	–	–	21.5% (active)
COC(=O)C1=C(C)Nc2nnnn2C1c1ccc(Cl)cc1Cl (configuration not stated)	–	–	–	inactive	inactive	inactive	inactive	–
CC(/C=C1\SC(=S)N(c2ccc(C(=O)O)cc2)C1=O)=C\c1ccccc1	–	–	–	inactive	inactive	inactive	inactive	–
CCOC(=O)Cc1csc(NC(=S)NC(=O)c2ccccc2C)n1	201% (active)	45.5% (active)	200% (active)	inactive	–	–	–	–
COc1cccc2sc(NNC(=O)C3COc4ccccc4O3)nc12 (configuration not stated)	–	–	–	inactive	inactive	inactive	inactive	–
O=C1c2cccc3cccc(c23)C(=O)C1(O)O	–	–	–	inactive	inactive	inactive	inactive	–
COc1ccc(OC)c(-c2cc(C(=O)N3CCN(c4ccccc4)CC3)no2)c1	–	–	–	inactive	inactive	inactive	inactive	–
Cc1ccc(-n2ncc3c(SCC(=O)NNC(=O)c4ccco4)ncnc32)cc1	–	–	–	inactive	inactive	inactive	inactive	–
CC(CCc1ccccc1)NC(=S)NC(=O)c1ccco1 (configuration not stated)	214% (active)	69.5% (active)	251% (active)	inactive	–	–	–	–
CCSc1nc(=S)cc(C)[nH]1	340% (active)	172% (active)	388% (active)	inactive	–	–	–	–
Cc1cc(NC(=O)CCC(=O)N(C2CC2)C(C(=O)NC(C)(C)C)c2ccccc2Cl)no1 (configuration not stated)	–	25.5% (active)	–	inactive	inactive	–	inactive	–
CCOC(=O)C1(CCCc2ccccc2)CCN(Cc2cnc(C)s2)CC1	–	–	–	inactive	inactive	inactive	inactive	–
CCOc1ccc(-c2c(=O)n(O)c3ccccc3[n+]2[O-])cc1	224% (active)	59.5% (active)	254% (active)	inactive	–	–	–	–
CCOC(=O)CSc1nc2ccccc2c(=O)n1-c1ccc(C)cn1	–	–	–	inactive	inactive	inactive	inactive	–
Cc1ccc2nc(N3CCN(Cc4ccc(F)cc4)C3=O)c(C)cc2c1	–	–	–	inactive	inactive	inactive	inactive	–
CCOc1ccccc1C1c2[nH]c3ccccc3c2C[C@H]2C(=O)N(C3CC3)CC(=O)N12 (some centres not stated)	–	–	–	–	inactive	inactive	inactive	22.3% (active)
